Data: ChEMBL document CHEMBL4390654, “Microwave-assisted solid-phase synthesis of antisense acpP peptide nucleic acid-peptide conjugates active against colistin- and tigecycline-resistant E. coli and K. pneumoniae” (Eur J Med Chem, 2019)

Legend:
Escherichia coli [1] = assay: Antibacterial activity against Escherichia coli ATCC 25922 assessed as reduction in microbial growth incubated for 20 hrs; format: functional; conditions: ATCC 25922, 20 h
Summary of the method: (§1)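 Broth microdilution MIC (modified Hancock protocol) in non-binding polystyrene plates. Inoculum ~2 × 10^5 CFU/mL in Mueller-Hinton broth with Mg²⁺ and Ca²⁺ at 4 mg/L each. Compounds dissolved in water, diluted in 0.01% acetic acid/0.2% BSA (final), added as 10× stocks. Covered plates incubated 20 h at 35 °C (± 2 °C) with 220 rpm circular shaking before MIC read.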

Escherichia coli [2] = assay: Antibacterial activity against Escherichia coli lacking a functional SbmA assessed as reduction in microbial growth incubated for 20 hrs
Summary of the method: (§2)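 Broth microdilution MIC after a modified Hancock protocol for cationic peptides, in non-binding polystyrene plates. Inoculum ~2 × 10^5 CFU/mL in Mueller-Hinton broth with Mg²⁺ and Ca²⁺ at 4 mg/L each. Compounds dissolved in water, diluted in 0.01% acetic acid, 0.2% BSA (final), added as 10× aliquots. Covered plates incubated 20 h at 35 °C (± 2 °C) with shaking at 220 rpm. MIC read as lowest inhibiting concentration.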

Klebsiella pneumoniae [3] = assay: Antibacterial activity against Klebsiella pneumoniae ATCC 13883 assessed as reduction in microbial growth incubated for 20 hrs; format: functional; conditions: ATCC 13883, 20 h; summary of the method: as §2
Pseudomonas aeruginosa [4] = assay: Antibacterial activity against Pseudomonas aeruginosa PAO1 assessed as reduction in microbial growth incubated for 20 hrs; format: functional; conditions: PAO1, 20 h; summary of the method: as §2
Acinetobacter baumannii [5] = assay: Antibacterial activity against Acinetobacter baumannii ATCC 19606 assessed as reduction in microbial growth incubated for 20 hrs; format: functional; conditions: ATCC 19606 = CIP 70.34 = JCM 6841, 20 h; summary of the method: as §2
Staphylococcus aureus = assay: Antibacterial activity against Staphylococcus aureus ATCC 29213 assessed as reduction in microbial growth incubated for 20 hrs; format: functional; conditions: ATCC 29213, 20 h; summary of the method: as §2
Escherichia coli [6] = assay: Antibacterial activity against multi-drug resistant Escherichia coli NMI 3548/14 assessed as reduction in microbial growth incubated for 20 hrs; format: functional; conditions: NMI 3548/14, 20 h; summary of the method: as §1
Escherichia coli [7] = assay: Antibacterial activity against multi-drug resistant Escherichia coli NMI 3898/15 assessed as reduction in microbial growth incubated for 20 hrs; format: functional; conditions: NMI 3898/15, 20 h; summary of the method: as §1
Klebsiella pneumoniae [8] = assay: Antibacterial activity against multi-drug resistant Klebsiella pneumoniae NMI 2697/14 assessed as reduction in microbial growth incubated for 20 hrs; format: functional; conditions: NMI 2697/14, 20 h; summary of the method: as §1
Klebsiella pneumoniae [9] = assay: Antibacterial activity against multi-drug resistant Klebsiella pneumoniae NMI 3081/09 assessed as reduction in microbial growth incubated for 20 hrs; format: functional; conditions: NMI 3081/09, 20 h; summary of the method: as §1
[10] = Hemolytic activity against RBC (unknown origin) at 100 uM; format: ADME, cell-based, Erythrocyte; conditions: red blood cells (erythrocytes); read-out: Activity
[11] = Ratio of MIC for Escherichia coli ATCC 25922 to MIC against Escherichia coli NMI 3898/15; format: functional
[12] = Ratio of MIC for Escherichia coli ATCC 25922 to MIC for Klebsiella pneumoniae ATCC 13883; format: functional
Pseudomonas aeruginosa [13] = assay: Antibacterial activity against Pseudomonas aeruginosa ATCC 27853 assessed as reduction in microbial growth incubated for 20 hrs; format: functional; conditions: ATCC 27853, 20 h; summary of the method: as §2
Escherichia coli [14] = assay: Antibacterial activity against NDM-1 producing multi-drug resistant Escherichia coli NMI 3371/16 ST101 assessed as reduction in microbial growth incubated for 20 hrs; format: functional; conditions: NMI 3371/16 ST101, 20 h; summary of the method: as §1
Escherichia coli [15] = assay: Antibacterial activity against NDM-5 producing multi-drug resistant Escherichia coli NMI 636/15 ST405 assessed as reduction in microbial growth incubated for 20 hrs; format: functional; conditions: NMI 636/15 ST405, 20 h; summary of the method: as §1
Escherichia coli [16] = assay: Antibacterial activity against NDM-1 producing multi-drug resistant Escherichia coli NMI 5428/11 ST410 assessed as reduction in microbial growth incubated for 20 hrs; format: functional; conditions: NMI 5428/11 ST410, 20 h; summary of the method: as §1
Pseudomonas aeruginosa [17] = assay: Antibacterial activity against multi-drug resistant Pseudomonas aeruginosa NMI 506/17 assessed as reduction in microbial growth incubated for 20 hrs; format: functional; conditions: NMI 506/17, 20 h; summary of the method: as §1
Acinetobacter baumannii [18] = assay: Antibacterial activity against Acinetobacter baumannii NMI 3658/17 assessed as reduction in microbial growth incubated 20 hrs; format: functional; conditions: NMI 3658/17, 20 h; summary of the method: as §2
[19] = Ratio of MIC for Escherichia coli lacking functional SbmA to MIC for Escherichia coli ATCC 25922

Structure (SMILES) | MIC (Escherichia coli [1]) [µg/mL] | MIC (Escherichia coli [2]) [µg/mL] | MIC (Klebsiella pneumoniae [3]) [µg/mL] | MIC (Pseudomonas aeruginosa [4]) [µg/mL] | MIC (Acinetobacter baumannii [5]) [µg/mL] | MIC (Staphylococcus aureus) [µg/mL] | MIC (Escherichia coli [6]) [µg/mL] | MIC (Escherichia coli [7]) [µg/mL] | MIC (Klebsiella pneumoniae [8]) [µg/mL] | MIC (Klebsiella pneumoniae [9]) [µg/mL] | hemolysis at 100 µM [10] [%] | Ratio [11] | Ratio [12] | MIC (Pseudomonas aeruginosa [13]) [µg/mL] | MIC (Escherichia coli [14]) [µg/mL] | MIC (Escherichia coli [15]) [µg/mL] | MIC (Escherichia coli [16]) [µg/mL] | MIC (Pseudomonas aeruginosa [17]) [µg/mL] | MIC (Acinetobacter baumannii [18]) [µg/mL] | Ratio [19]
CC[C@H](C)[C@H](NC(=O)[C@@H]1CCCN1C(=O)[C@H](CCCNC(=N)N)NC(=O)[C@@H]1CCCN1C(=O)[C@H](Cc1cnc[nH]1)NC(=O)[C@H](CO)NC(=O)[C@@H](NC(=O)[C@@H]1CCCN1C(=O)[C@H](CCCNC(=N)N)NC(=O)[C@@H]1CCCN1C(=O)[C@H](CO)NC(=O)[C@H](Cc1ccc(O)cc1)NC(=O)[C@@H]1CCCN1C(=O)[C@H](CCCNC(=N)N)NC(=O)[C@@H]1CCCN1C(=O)[C@H](CCCNC(=N)N)NC(=O)CCCCCNC(=O)[C@@H](N)CCCNC(=N)N)[C@@H](C)O)C(=O)N[C@@H](CCCNC(=N)N)C(=O)N[C@H](C(=O)N[C@@H](CSC1CC(=O)N(CCC(=O)NCCOCCOC(=O)N[C@@H](CS)C(=O)N[C@H](C(=O)N[C@@H](CS)C(=O)N[C@@H](C)C(=O)N[C@H](C(=O)N[C@@H](C)C(=O)N[C@@H](CS)C(=O)N[C@H](C(=O)N[C@@H](CS)C(=O)N[C@H](C(N)=O)[C@@H](C)O)[C@@H](C)O)[C@@H](C)O)[C@@H](C)O)C1=O)C(N)=O)C(C)C (some centres undefined) | 16 | > 64 | 4 to 8 | > 64 | > 64 | > 64 | 2 to 8 | 8 to 32 | 32 to 64 | 64 | < 1 | 2 to 8 | 2 to 4 | – | – | – | – | – | – | –
CC[C@H](C)[C@H](NC(=O)[C@@H]1CCCN1C(=O)[C@H](CCCNC(=N)N)NC(=O)[C@@H]1CCCN1C(=O)[C@H](Cc1cnc[nH]1)NC(=O)[C@H](CO)NC(=O)[C@@H](NC(=O)[C@@H]1CCCN1C(=O)[C@H](CCCNC(=N)N)NC(=O)[C@@H]1CCCN1C(=O)[C@H](CO)NC(=O)[C@H](Cc1ccc(O)cc1)NC(=O)[C@@H]1CCCN1C(=O)[C@H](CCCNC(=N)N)NC(=O)[C@@H]1CCCN1C(=O)[C@H](CCCNC(=N)N)NC(=O)CCCCCNC(=O)[C@@H](N)CCCNC(=N)N)[C@@H](C)O)C(=O)N[C@@H](CCCNC(=N)N)C(=O)N[C@H](C(=O)N[C@@H](CS)C(=O)N[C@H](C(=O)N[C@@H](CS)C(=O)N[C@@H](C)C(=O)N[C@H](C(=O)N[C@@H](C)C(=O)N[C@@H](CS)C(=O)N[C@H](C(=O)N[C@@H](CS)C(=O)N[C@H](C(N)=O)[C@@H](C)O)[C@@H](C)O)[C@@H](C)O)[C@@H](C)O)C(C)C | 4 | > 64 | 2 to 4 | > 64 | 64 | > 64 | 1 to 2 | 4 | 32 | 8 | < 1 | 2 to 8 | – | > 64 | 0.5 | 1 | 1 | > 64 | 32 | > 16
CC[C@@H](C)[C@@H](NC(=O)[C@@H](CCCCN)NC(=O)[C@@H]([C@H](C)CC)N(C(=O)[C@@H](CCCNC(=N)N)NC(=O)CCCCCNC(=O)[C@H](N)CCCNC(=N)N)C(=O)[C@@H](CCCNC(=N)N)NC(=O)CCCCCNC(=O)[C@H](N)CCCNC(=N)N)C(=O)N[C@H](CC(C)C)C(=O)N[C@H](Cc1ccccc1)C(=O)N[C@H](CCC(N)=O)C(=O)N[C@H](CC(N)=O)C(=O)N[C@H](CCCNC(=N)N)C(=O)N[C@H](CCCNC(=N)N)C(=O)N[C@H](CCSC)C(=O)N[C@H](CCCCN)C(=O)N[C@H](Cc1c[nH]c2ccccc12)C(=O)N[C@H](CCCCN)C(=O)N[C@H](CCCCN)C(N)=O | 2 to 4 | 2 | 4 | 1 | 2 | 2 to 4 | 1 | 2 | 16 | 16 | < 1 | – | – | 2 | 2 | 2 | 1 to 2 | 4 | 2 | –
